The source of these data is ChEMBL document CHEMBL1122909, “Psoralenamines. 3. Synthesis, pharmacological behavior, and DNA binding of 5-(aminomethyl)-8-methoxy-, 5-[[(3-aminopropyl)oxy]methyl]-, and 8-[(3-aminopropyl)oxy]psoralen derivatives” (1985).

The test system of test [1] is Nucleic Acid. The test is described as follows: Evaluated for photo-cross-linking of DNA. Format: functional. An outline of the steps:
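Sonicated calf thymus DNA (200 µg) plus psoralen 0.1–100 µg/mL in 10 mM Tris-HCl, 1 mM EDTA, pH 7.0. Irradiated 30 min (~365 nm, 24 kJ/m2), heated 100 °C 5 min, ice-cooled. Double- vs single-stranded DNA resolved on hydroxylapatite with 50–500 mM phosphate gradient. The concentration giving 50% cross-linked DNA is expressed relative to 8-MOP.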

The subject of test [2] is Mus musculus. The test is described as follows: Evaluated in vivo for its photosensitization activity, against increase in skin thickness relative to that of 8-MOP. Format: functional. Also noted: unit: % of 8-MOP. An outline of the steps: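 Female hairless Hr/Hr mice, 4–6 weeks, 5–28 per group. Compound given ip at 0.6, 6 or 60 mg/kg (reported at 6 mg/kg). UVA from four TL20W/09 tubes after 5 min–2 h, 4 J cm-1 as printed. Skin-fold thickness measured by caliper 24 h post-irradiation, expressed relative to 8-MOP (=100%).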

The test system of test [3] is NHIK3025. Description: Evaluated for DNA. photo-cross-linking in cell line NHIK 3025 cross-linking affinity measured by alkaline elution technique. The test is classed as functional, Homo sapiens. Put shortly:
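NHIK 3025 cells (~10^6) labelled 16 h with [3H]thymidine (1 µCi/mL). Psoralen in PBS at 1–90 µg/mL, 10-min equilibration, then irradiation 0.8 J/cm2 at ~365 nm. Cells trypsinized and lysed on 2-µm filter (0.2% Sarcosyl, 2 M NaCl, 40 mM EDTA, pH 10), then eluted at pH 12.2. Relative efficiency vs 8-MOP is read from concentrations giving similar elution retardation.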

In test [4] the test system is NHIK3025. Description: Evaluated in vitro for phototoxic effect on human cell line NHIK 3025, assay performed using threefold dilution and result reported by one dilution step. The test is classed as functional.
Test [5] concerns Tetrahymena thermophila. Description: Evaluated for DNA photo-cross-linking in Tetrahymena thermophila and relative cross-linking affinity measured by the alkaline elution technique. Format: functional. Put shortly: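 Tetrahymena thermophila ~2×10^5 cells prelabelled with [3H]thymidine; phototreated with psoralen in 10 mM Tris-HCl pH 7.4 at ~365 nm. Interstrand cross-links are measured by alkaline elution: cells lysed on 2-µm filter (0.2% Sarcosyl, 2 M NaCl, 40 mM EDTA, pH 10), eluted at pH 12.2. Efficiency relative to 8-MOP is taken from concentrations giving similar elution retardation.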

The subject of test [6] is Tetrahymena thermophila. The test is described as follows: Evaluated in vitro for phototoxic effect on ciliate Tetrahymena thermophila cells. The test is classed as functional.

Take `COc1c2occc2c(CN)c2ccc(=O)oc12.Cl`: the Photo-cross-linking of DNA in test [1] was 2.1. In test [2], the Photosensitization is recorded as 172. The DNA crosslinking in test [3] worked out at 8. Also, the Phototoxic effect in test [4] is 1; in test [6], 5. Moreover, the DNA photo-crosslinking in test [5] is reported as 3.
`COc1c2occc2c(CN2CCCCC2)c2ccc(=O)oc12.Cl` displayed a Photo-cross-linking of DNA in test [1] of 0.3. Moreover, in test [2], the Photosensitization is listed as 238. In test [3], the DNA crosslinking was 19. In addition, the Phototoxic effect in test [4] stood at 3. The DNA photo-crosslinking in test [5] is 8.
`CC[N+](CC)(CC)Cc1c2ccoc2c(OC)c2oc(=O)ccc12.[Cl-]` displayed a Photo-cross-linking of DNA in test [1] of 0.05. The Photosensitization in test [2] was 133. For the same compound, the DNA crosslinking in test [3] is reported as 8. Moreover, the figures for the Phototoxic effect in test [4] and in test [6] were 3 and 5, respectively. Further, the DNA photo-crosslinking in test [5] was determined as 14.
`COc1c2occc2c(C[N+](C)(C)C)c2ccc(=O)oc12.[Cl-]` came in with a Photo-cross-linking of DNA in test [1] of 0.1. Besides, the Photosensitization in test [2] is recorded as 140. The DNA crosslinking in test [3] is recorded as 3. Besides, the values for the Phototoxic effect in test [4] and in test [6] were 1 and 0.3, respectively. The compound also had a DNA photo-crosslinking in test [5] of 2.
As to `COc1c2occc2c(CN(CCO)CCO)c2ccc(=O)oc12.Cl`, the Photo-cross-linking of DNA in test [1] is 0.2. For the same compound, the Photosensitization in test [2] was found to be 339. In test [3], this compound registered a DNA crosslinking of 1. In addition, the Phototoxic effect is reported as 3 in test [4] and 0.3 in test [6]. For the same compound, in test [5], the DNA photo-crosslinking came to 3.
For `COc1c2occc2cc2ccc(=O)oc12` [METHOXSALEN], the Photo-cross-linking of DNA in test [1] is 1. In addition, the Photosensitization in test [2] came to 100. The compound also displayed a DNA crosslinking in test [3] of 100. Moreover, the Phototoxic effect in test [4] and in test [6] was 100 throughout. The compound further displayed a DNA photo-crosslinking in test [5] of 100.
`COc1c2occc2c(CN2CCOCC2)c2ccc(=O)oc12.Cl`: in test [1], the Photo-cross-linking of DNA was determined as 0.1. In addition, the Photosensitization in test [2] came out at 154. This compound also yielded a DNA crosslinking in test [3] of less than 1. Besides, the Phototoxic effect in test [4] and in test [6] was 0.3 throughout. In addition, the DNA photo-crosslinking in test [5] was 6.
As to `COc1c2occc2c(CN(C)C)c2ccc(=O)oc12.Cl`, the Photo-cross-linking of DNA in test [1] amounted to 0.6. Besides, the Photosensitization in test [2] is on record as 194. In addition, the DNA crosslinking in test [3] is on record as 24. Besides, the Phototoxic effect in test [4] is 7; in test [6], 15. The same compound showed a DNA photo-crosslinking in test [5] of 14.
In test [1], `C[N+](C)(C)CCCOc1c2occc2cc2ccc(=O)oc12.[Br-]` gave a Photo-cross-linking of DNA of 1.1. Further, the Photosensitization in test [2] amounted to 477. This compound showed a DNA crosslinking in test [3] of 3. The values for the Phototoxic effect in test [4] and in test [6] were 15 and 3, respectively. The compound further had a DNA photo-crosslinking in test [5] of 5.
`O=c1ccc2cc3ccoc3c(OCCO)c2o1` gave a Photo-cross-linking of DNA in test [1] of 1.
On to `COc1c2occc2c(CN2CCN(C)CC2)c2ccc(=O)oc12.Cl`, for which the Photo-cross-linking of DNA in test [1] was 0.2. Besides, the Photosensitization in test [2] stood at 325. In test [3], the DNA crosslinking was found to be 9. Moreover, the Phototoxic effect in test [4] turned out to be 5; in test [6], 10.
The compound `Br.CCN(CC)CCCOc1c2occc2cc2ccc(=O)oc12` gave a Photo-cross-linking of DNA in test [1] of 1.8. For the same compound, in test [2], the Photosensitization stood at 357. Further, in test [3], the DNA crosslinking worked out at 190. Moreover, the Phototoxic effect in test [4] is recorded as 100; in test [6], 150. In test [5], this compound returned a DNA photo-crosslinking of 170.
`COc1c2occc2c(COCCC[N+](C)(C)C)c2ccc(=O)oc12.[Br-]` came in with a Photo-cross-linking of DNA in test [1] of 0.1. For the same compound, in test [3], the DNA crosslinking was determined as 1. Further, the figures for the Phototoxic effect in test [4] and in test [6] were 3 and less than 0.3, respectively. The compound also gave a DNA photo-crosslinking in test [5] of 4.
For the compound `COCc1c2ccoc2c(OC)c2oc(=O)ccc12`, the Photo-cross-linking of DNA in test [1] was 0.04.
`COc1c2occc2c(COCCCO)c2ccc(=O)oc12`: the Photo-cross-linking of DNA in test [1] is less than 0.07.
Regarding `CN1CC[N+](C)(CCCOc2c3occc3cc3ccc(=O)oc23)CC1.[Br-]`, in test [1], the Photo-cross-linking of DNA came to 2.5. In test [2], the Photosensitization was 463. The compound also registered a DNA crosslinking in test [3] of 7. Besides, the Phototoxic effect in test [4] and in test [6] was 10 throughout. Further, the DNA photo-crosslinking in test [5] was found to be 2.
Compound `COc1c2occc2c(CN(C)CCO)c2ccc(=O)oc12.Cl` yielded a Photo-cross-linking of DNA in test [1] of 0.5. In addition, in test [2], the Photosensitization stood at 306. The compound also registered a DNA crosslinking in test [3] of 15. Also, the Phototoxic effect is reported as 2 in test [4] and 3 in test [6].
For `COc1c2occc2c(CN(C(C)C)C(C)C)c2ccc(=O)oc12.Cl` the same measures were 0.15, 87, 12, 2 and 10.
As for `COc1c2occc2c(CO)c2ccc(=O)oc12`, the Photo-cross-linking of DNA in test [1] was determined as 0.07.
